Avidin fluor: avidin bead compound fluorescence profile. Avidin beads, compound fluorescence 488/530 nm, flow cytometry; active compounds read high. fluorescence (KMESF) at 10 µM. 220,000 compounds, 0.38% hits. AID 1775; in the data active = fluorescence above about 47
GSH bead fluor: compound fluoresces at 488/530 nm on GSH beads. 190,000 compounds, 0.25% hits. fluorescence (KMESF) at 10 µM. GSH beads flow cytometry, compound fluorescence 488/530 nm; active compounds read high; in the data active = fluorescence above about 89;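 note: glutathione beads carrying GST-tagged Bcl family fusion proteins plus one bare bead set; values are compound well signal with DMSO vehicle wells as background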
Arr AP2 block: human beta-arrestin and AP2 interaction inhibition | FITC-arrestin peptide / GST-AP2 beads, flow cytometry; AP2 beta2 appendage carries R879A mutation | inhibition, % at 10 µM | 340,000 compounds, 0.31% hits | AID 504490;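 active = inhibition above a set limit, near 3 SD of compounds lacking own fluorescence, cut at about 54% in these data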;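 note: plate controls were DMSO wells for no effect and 5 µM unlabelled arrestin peptide for full effect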
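system = GST-tagged AP2 beta2-adaptin appendage (R879A) on 4 µm glutathione beads | reagent = FITC-labelled arrestin peptide probe, 50 nM final | schedule = compound with beads 12 min RT, then probe 1 h RT | signal = HyperCyt-sampled flow cytometry, FL1 channel, ex 488/em 535 nm | read-out = percent response from loss of bead-bound FITC fluorescence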
Pemphigus Ab inh: inhibitors of pemphigus antibody binding to human desmoglein-3; P32926; DSG3-coupled beads, scFv-anti-DSG3-GFP binding, flow cytometry; active compounds read low; binding (percent of control), % at 10 µM; 310,000 compounds, 0.48% hits;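 active = binding more than 3 SD below its plate's average and above zero; inconclusive = below that plate limit but binding exactly zero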;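 note: hits lower antibody fragment binding to DSG3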
Target sequence (P32926 whole entry, looked up, the tested form may be a part): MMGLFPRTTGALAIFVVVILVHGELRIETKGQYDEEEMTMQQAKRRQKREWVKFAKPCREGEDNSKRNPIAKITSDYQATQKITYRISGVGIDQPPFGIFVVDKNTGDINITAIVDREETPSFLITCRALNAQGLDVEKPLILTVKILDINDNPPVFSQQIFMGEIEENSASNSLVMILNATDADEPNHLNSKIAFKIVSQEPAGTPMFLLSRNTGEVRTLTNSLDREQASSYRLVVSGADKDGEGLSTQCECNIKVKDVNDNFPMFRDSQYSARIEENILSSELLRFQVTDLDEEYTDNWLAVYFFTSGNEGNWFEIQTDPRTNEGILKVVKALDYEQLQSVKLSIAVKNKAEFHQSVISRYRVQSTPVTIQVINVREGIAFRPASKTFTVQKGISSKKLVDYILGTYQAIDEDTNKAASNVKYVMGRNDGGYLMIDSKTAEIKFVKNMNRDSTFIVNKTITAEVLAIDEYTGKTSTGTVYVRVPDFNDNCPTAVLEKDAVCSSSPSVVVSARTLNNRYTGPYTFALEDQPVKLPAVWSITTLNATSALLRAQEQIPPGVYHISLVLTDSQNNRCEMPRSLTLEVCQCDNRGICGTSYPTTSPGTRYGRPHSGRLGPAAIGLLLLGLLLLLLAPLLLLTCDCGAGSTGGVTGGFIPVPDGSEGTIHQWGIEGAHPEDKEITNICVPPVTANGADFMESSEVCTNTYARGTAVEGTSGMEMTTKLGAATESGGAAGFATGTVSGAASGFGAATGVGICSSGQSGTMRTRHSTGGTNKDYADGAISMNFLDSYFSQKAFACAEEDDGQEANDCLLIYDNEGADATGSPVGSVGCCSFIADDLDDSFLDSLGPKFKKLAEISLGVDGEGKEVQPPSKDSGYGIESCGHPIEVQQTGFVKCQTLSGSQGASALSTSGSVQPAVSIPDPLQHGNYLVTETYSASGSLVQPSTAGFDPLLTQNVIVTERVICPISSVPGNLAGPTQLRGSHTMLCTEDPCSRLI
Arr-AP2 CP1: human beta-arrestin and AP2 interaction inhibition, cherry pick; shares compounds with Arr AP2 block; GST-AP2 beads, FITC arrestin peptide binding, flow cytometry; GST-fused beta2-adaptin appendage, R879A mutant; inhibition, % at 10 µM; 1,300 compounds, 2% hits; AID 504908;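 active = inhibition above a set limit, roughly 3 SD of non-fluorescent compound noise, cut at about 38% in these data; inactive = inhibition at or below that limit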;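 note: loss of bead fluorescence from 50 nM FITC arrestin peptide bound to appendage; 0% = negative control wells and 100% = excess unlabelled arrestin peptide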
GST GSH counter: disrupts GST binding to glutathione beads, arrestin-AP2 artifact | GST-fluorescein binding to GSH beads, fluorescence, counter-screen | 1,300 compounds, 2% hits | inhibition, % at 10 µM | shares compounds with Arr AP2 block;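 active = inhibition above 50%, about 3 SD of the inhibition seen with non-fluorescent compounds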;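 note: fluorescein maleimide labelled GST captured on 4 micron glutathione beads; higher means more loss of bead fluorescence from quenching or blocked binding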
The depositor's hits bear a star; ? = inconclusive; . = no result shown; ! = repeats disagree. Sampled rows, rich in hits. Any-hit rate of the full collection: about 1.1%.

SMILES	Avidin fluor	GSH bead fluor	Arr AP2 block	Pemphigus Ab inh	others
O=C(Cc1ccccc1)OCC(=O)c1ccccc1	.	.	7.9	92.2
CCC(=NCCN1CCCCC1)c1c(O)n(C)c(=O)n(C)c1=O	15	33	8.8	104.0
NC(N)=Nc1ccc2[nH]c3c(c2c1)C[C@@]1(O)[C@H]2Cc4ccc(O)c5c4[C@@]1(CCN2CC1CC1)[C@H]3O5	.	.	32.1	81.0
O=C(Cc1ccccc1)OCn1nnc2ccccc2c1=O	4	126*	10.2	102.6
O=c1[nH]c(=S)n(Cc2ccc(F)cc2)c(O)c1/C=N/N1CCCCC1	487*	35	9.2	104.4
CNCC[C@@H](Oc1ccc(C(F)(F)F)cc1)c1ccccc1	.	.	9.9	101.8
CCC(=NCCOc1ccc(Cl)cc1)c1c(O)n(C)c(=O)n(C)c1=O	59*	31	1.1	.
O=c1c2ccccc2nc(-c2ccco2)n1-c1cccnc1	8	273*	2.6	104.0
O=C(NC(=S)N1C[C@H]2C[C@H](C1)c1cccc(=O)n1C2)c1ccc(Cl)cc1Cl	.	.	1.8	105.6
COc1cc2c(c(OC)c1OC)-c1ccc(SC)c(=O)cc1C(N)CC2 (centres undefined)	.	.	9.4	119.7
Cc1ccc(NC(=O)c2cn(CCC#N)nc2-c2ccc3c(c2)OCCO3)c([N+](=O)[O-])c1	9	9	1.3	97.7
C=C1C(C)C2C(Cc3ccccc3)NC(=O)C23OC(=O)/C=C/C(O)CCCC(C)C/C=C/C3C1O (centres undefined)	.	.	-16.0	89.2
CNC1CCc2cc(OC)c(OC)c(OC)c2-c2ccc(SC)c(=O)cc21 (centres undefined)	.	.	6.7	93.3
COC(=O)C(O)(c1ccc(NC(=O)NC2CCCCC2)cc1)C(F)(F)F (centres undefined)	83*	19	6.9	96.8
O=c1[nH]c(=S)[nH]c(O)c1/C=C1/C=c2ccccc2=N1	.	.	26.3	82.8*
OC(Cn1c2ccccc2c2ccccc21)C[n+]1cccc2ccccc21 (centres undefined)	78*	49	28.8	102.7
Cn1c(O)c(Cc2ccc(OCc3ccccc3)cc2)c(=O)n(C)c1=O	.	.	22.0	68.5*
CC(C)n1cc(C(=O)N(CC(=O)NC2CCCC2)Cc2ccccc2)cn1	68*	22	1.3	93.3
O=C1NC(=O)N(CCC2=CCCCC2)C(=O)/C1=C\c1cccs1	11	3	55.1*	115.1	Arr-AP2 CP1=8.8;GST GSH counter=1.1
O=c1c2ccccc2nc(-c2ccco2)n1-c1ccccn1	7	261*	-6.3	108.3
Cc1ccc(CC(=O)N2CCN(C)CC2)cc1	.	.	55.0*	107.4	Arr-AP2 CP1=-0.2;GST GSH counter=-0.8
O=C1CC(c2cccnc2)=NN1c1ccc(Cl)cc1Cl	12	15	61.4*	96.7	Arr-AP2 CP1=-7.9;GST GSH counter=7.6
CCC1(CC)C(=O)N(C)C(=O)NC1=NC	95*	.	-20.0	.
COc1cccc(CC(=O)N2CCN(Cc3cccc(Cl)c3)CC2)c1	.	.	-19.6	-53.0*
COP(=O)(NC(C)=O)SC (centres undefined)	.	.	-2.5	102.2
SMILES	Avidin fluor	GSH bead fluor	Arr AP2 block	Pemphigus Ab inh	others
O=C(O)c1cccc(N=Nc2c(O)[nH]c(=O)[nH]c2=O)c1	9	.	23.7	99.2
Clc1ccc(CNCCc2ccc3c(c2)OCO3)cc1	.	.	-6.6	98.0
COc1ccc(CN2C(=O)C(CC(=O)NCc3ccco3)CC(C(=O)N(C)C)=C2C)cc1 (centres undefined)	.	.	.	106.2
COc1cccc(N2CCN(Cc3cccc(Cl)c3)CC2)c1	7	74	-4.4	98.9
O=C1NC(=S)NC(=O)C1=Cc1ccc2c(c1)CCN2CCCCl	7	.	23.0	58.5*
COc1cc2c(c(OC)c1OC)-c1ccc(OC)c(=O)cc1C(N)CC2 (centres undefined)	.	.	0.4	93.0
CCC1(CC)C(=N)N(C)C(=O)NC1=O	14	5	-0.2	105.9
O=C(c1ccccc1)c1ccc(N=Nc2c(O)[nH]c(=O)[nH]c2=O)cc1	11	14	17.4	69.5*
CN(C)[C@@H]1C(=O)C(C(N)=O)=C(O)[C@@]2(O)C(=O)C3=C(O)c4c(O)cccc4[C@@](C)(O)[C@H]3[C@H](O)[C@@H]12	6	17	13.3	44.9*!
Nc1ccc2cc(Br)ccc2c1	9	15	60.5*	106.6	Arr-AP2 CP1=-1.8;GST GSH counter=-2.4
O=C1NC(=S)NC(=O)C1=Cc1cccn1-c1ccc(O)cc1	14	10	30.3	66.4*
Oc1ccc(Cl)c(Cl)c1Cl	.	.	12.4	98.0
O=C(O)c1cc[c]([Hg][Cl])cc1	.	.	95.2*	72.9
FC(F)(F)c1ccc(CNCCc2ccc3c(c2)OCO3)cc1	.	.	-3.0	82.6*
COP(=O)(NC(=O)C(Cl)(Cl)Cl)OC	81*	.	-2.1	.
COc1ccc(CN2C(=O)NC(=O)/C(=C\c3ccco3)C2=O)cc1	20	22	6.0	67.2*
Nc1ccc(Br)cc1	.	.	36.4	?
CCN1C(=O)CC(c2cccnc2)=Nc2ccccc21	9	15	-31.5	100.5
CC(Cc1ccccc1)[n+]1cc(/N=C(\[O-])Nc2ccccc2)on1 (centres undefined)	57*	26	1.4	100.1
Cc1cccc2c1=NC(=O)/C(=C/c1c(O)[nH]c(=O)[nH]c1=O)C=2	13	10	15.9	.
CCOC(=O)NC1CCc2cc(OC)c(OC)c(OC)c2-c2ccc(OC)c(=O)cc21 (centres undefined)	.	.	-5.7	86.1
COc1cc(C=NNC(=S)Nc2ccc(S(=O)(=O)N3CCCCC3)cc2)cc(OC)c1OC	.	.	.	99.7
O=C(O)c1cccc2c1NC(C(=O)O)C1CC(Sc3ccccc3[N+](=O)[O-])C(Cl)C21 (centres undefined)	12	15	-3.1	73.2*
COc1ccc(CN2C(=O)NC(=O)/C(=C\c3cc(OC)c(OC)c(OC)c3)C2=O)cc1	10	13	-3.6	104.0
CC(=O)c1ccc2c(c1)C1C(Cl)C(Sc3ccccc3[N+](=O)[O-])CC1C(C(=O)O)N2 (centres undefined)	6	18	2.8	78.2
COC(=O)C1=C(c2cc3ccccc3s2)C[C@@H]2CC[C@H]1N2C(=O)N1CCOCC1	.	.	5.0	102.2
COc1ccc(C(=O)O)cc1OC	.	.	-4.7	.

Screening data as filed in PubChem.
